# According to ChEMBL document CHEMBL5120843, “Structure and Antimicrobial Activity of Rare Lactone Lipids from the Sooty Mold (Scorias spongiosa)” (J Nat Prod, 2022):
# What was measured:
# Staphylococcus aureus [1] = assay: Antibacterial activity against Staphylococcus aureus ATCC 29213 incubated for 16 to 20 hrs by CLSI protocol based assay; assay type: functional, organism-based
# Staphylococcus aureus [2] = assay: Antibacterial activity against methicillin-resistant Staphylococcus aureus ATCC 33591 incubated for 16 to 20 hrs by CLSI protocol based assay; assay type: functional, organism-based
# Pichia kudriavzevii [3] = assay: Antifungal activity against Candida krusei ATCC 6258 assessed as minimum fungicidal concentration incubated for 46 to 50 hrs by CLSI protocol based assay; assay type: functional; conditions: time 46-50 hrs
# How it was run: (§1)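 After the Candida broth microdilution (RPMI/MOPS pH 6.0, 35 °C, 46–50 h), 5 μL from each clear well moved to fresh medium and incubated again under the same conditions. MFC defined as the lowest test concentration that kills the organism.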
# Staphylococcus aureus [4] = assay: Antibacterial activity against Staphylococcus aureus ATCC 29213 assessed as minimum bactericidal concentration incubated for 16 to 20 hrs by CLSI protocol based assay; assay type: functional; conditions: time 16-20 hrs
# Pichia kudriavzevii [5] = assay: Antifungal activity against Candida krusei ATCC 6258 incubated for 46 to 50 hrs by CLSI protocol based assay; assay type: functional, organism-based
# Nakaseomyces glabratus [6] = assay: Antifungal activity against Candida glabrata ATCC 90030 assessed as minimum inhibitory concentration incubated for 46 to 50 hrs by CLSI protocol based assay; assay type: functional; conditions: time 46-50 hrs
# How it was run: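 Candida strains in RPMI 1640/0.2% dextrose/0.03% glutamine/MOPS, pH 6.0. Inoculum 1.5 × 10^3, samples serially diluted from DMSO stocks, duplicate wells, final concentration 1/100th of stock. Read at 530 nm before and after 35 °C for 46–50 h. MIC taken as lowest test concentration with no detectable growth.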
# Staphylococcus aureus [7] = assay: Antibacterial activity against methicillin-resistant Staphylococcus aureus ATCC 33591 assessed as minimum bactericidal concentration incubated for 16 to 20 hrs by CLSI protocol based assay; assay type: functional; conditions: time 16-20 hrs
# Pichia kudriavzevii [8] = assay: Antifungal activity against Candida krusei ATCC 6258 assessed as minimum inhibitory concentration incubated for 46 to 50 hrs by CLSI protocol based assay; assay type: functional; conditions: time 46-50 hrs
# How it was run: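 Inoculum 1.5 × 10^3, samples serially diluted from DMSO stocks, duplicate wells, final concentration 1/100th of stock. Read at 530 nm before and after 35 °C for 46–50 h. MIC taken as lowest test concentration with no detectable growth.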
# Cryptococcus neoformans [9] = assay: Antifungal activity against Cryptococcus neoformans ATCC 90113 assessed as minimum inhibitory concentration incubated for 70 to 74 hrs by CLSI protocol based assay; assay type: functional; conditions: time 70-74 hrs
# How it was run: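 Cryptococcus neoformans in Sabouraud dextrose broth at final 1.5 × 10^3, serially diluted samples in duplicate, final concentration 1/100th of stock. Read at 530 nm before and after 35 °C for 70–74 h. MIC is the lowest test concentration with no detectable growth.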
# Staphylococcus aureus [10] = assay: Antibacterial activity against methicillin-resistant Staphylococcus aureus ATCC 33591 assessed as minimum inhibitory concentration incubated for 16 to 20 hrs by CLSI protocol based assay; assay type: functional; conditions: time 16-20 hrs
# Candida albicans = assay: Antifungal activity against Candida albicans ATCC 90028 incubated for 46 to 50 hrs by CLSI protocol based assay; assay type: functional, organism-based
# Staphylococcus aureus [11] = assay: Antibacterial activity against Staphylococcus aureus ATCC 29213 assessed as minimum inhibitory concentration incubated for 16 to 20 hrs by CLSI protocol based assay; assay type: functional; conditions: time 16-20 hrs
# Nakaseomyces glabratus [12] = assay: Antifungal activity against Candida glabrata ATCC 90030 assessed as minimum fungicidal concentration incubated for 46 to 50 hrs by CLSI protocol based assay; assay type: functional; conditions: time 46-50 hrs; how it was run: as §1
# Cryptococcus neoformans [13] = assay: Antifungal activity against Cryptococcus neoformans ATCC 90113 incubated for 70 to 74 hrs by CLSI protocol based assay; assay type: functional, organism-based
# Nakaseomyces glabratus [14] = assay: Antifungal activity against Candida glabrata ATCC 90030 incubated for 46 to 50 hrs by CLSI protocol based assay; assay type: functional, organism-based
# Cryptococcus neoformans [15] = assay: Antifungal activity against Cryptococcus neoformans ATCC 90113 assessed as minimum fungicidal concentration incubated for 70 to 74 hrs by CLSI protocol based assay; assay type: functional; conditions: time 70-74 hrs
# How it was run: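 From clear wells of the Cryptococcus broth assay (Sabouraud dextrose, 35 °C, 70–74 h), 5 μL transferred to fresh medium and reincubated under the same conditions. MFC is the lowest concentration that kills the organism.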
# Cryptococcus neoformans [16] = assay: Synergistic antifungal activity against Cryptococcus neoformans H99 assessed as fractional inhibitory concentration incubated for 72 hrs by CLSI protocol based checkerboard assay; assay type: functional
# How it was run: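 Checkerboard in RPMI 1640 buffered with MOPS pH 7.0. Final inoculum 1.0 × 10^4 CFU/mL from an overnight H99 culture. […] OD490 read before and after 72 h at 30 °C, normalized to solvent control. FIC ≤0.5 taken as synergy.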
# Cryptococcus neoformans [17] = assay: Synergistic antifungal activity against Cryptococcus neoformans H99 assessed as fold increase in amphotericin fungicidal activity at 2 ug/ml incubated for 48 hrs by CLSI protocol based yeast peptone dextrose agar plate method; assay type: functional; conditions: dose 2 µg/ml
# How it was run: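 Fungicidal read-out from the H99 checkerboard (RPMI/MOPS pH 7.0, 1.0 × 10^4 CFU/mL, 30 °C, 72 h). Plate shaken, then 2 μL from each well spotted on YPD agar and incubated at 30 °C for 48 h.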
# Cryptococcus neoformans [18] = assay: Synergistic antifungal activity against Cryptococcus neoformans H99 assessed as […] at 2 ug/ml incubated for 72 hrs by CLSI protocol based checkerboard assay; assay type: functional; conditions: dose 2 µg/ml
# How it was run: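 Checkerboard per CLSI. Overnight C. neoformans H99 culture diluted in RPMI 1640 with MOPS, pH 7.0, to final 1.0 × 10^4 CFU/mL. […] Single-agent, solvent and media controls included. OD 490 nm read before and after 30 °C for 72 h, normalized to solvent control. FIC ≤ 0.5 scored as synergy.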
SMILES,IC50 (Staphylococcus aureus [1]),IC50 (Staphylococcus aureus [2]),MFC (Pichia kudriavzevii [3]),MBC (Staphylococcus aureus [4]),IC50 (Pichia kudriavzevii [5]),MIC (Nakaseomyces glabratus [6]),MBC (Staphylococcus aureus [7]),MIC (Pichia kudriavzevii [8]),MIC (Cryptococcus neoformans [9]),MIC (Staphylococcus aureus [10]),IC50 (Candida albicans),MIC (Staphylococcus aureus [11]),MFC (Nakaseomyces glabratus [12]),IC50 (Cryptococcus neoformans [13]),IC50 (Nakaseomyces glabratus [14]),MFC (Cryptococcus neoformans [15]),FIC (Cryptococcus neoformans [16]),fold change (FC) (Cryptococcus neoformans [17]),fold change (FC) (Cryptococcus neoformans [18])
CCCCCCCCCCCC[C@]1(C)C=C/C(=C2/C(=O)O[C@@H](CC(=O)O)C2=O)O1,0.44 µg/mL,0.39 µg/mL,10 µg/mL,20 µg/mL,6.31 µg/mL,10 µg/mL,10 µg/mL,10 µg/mL,0.63 µg/mL,0.63 µg/mL,15.3 µg/mL,1.25 µg/mL,10 µg/mL,0.37 µg/mL,2.85 µg/mL,0.63 µg/mL,,,
C[C@@H]1[C@H](O)[C@@H](C)/C=C/C=C/C=C/C=C/C=C/C=C/C=C/[C@H](O[C@@H]2O[C@H](C)[C@@H](O)[C@H](N)[C@@H]2O)C[C@@H]2O[C@](O)(C[C@@H](O)C[C@@H](O)[C@H](O)CC[C@@H](O)C[C@@H](O)CC(=O)O[C@H]1C)C[C@H](O)[C@H]2C(=O)O [AMPHOTERICIN B],,,,,0.74 µg/mL,0.63 µg/mL,,,0.63 µg/mL,,0.14 µg/mL,,0.63 µg/mL,0.35 µg/mL,0.21 µg/mL,0.63 µg/mL,0.3,,
CCCCCCCCCCCC[C@]1(C)C=C/C(=C2/C(=O)O[C@@H](CC(=O)OC)C2=O)O1,1.08 µg/mL,0.71 µg/mL,,10 µg/mL,20 µg/mL,,5 µg/mL,,1.25 µg/mL,1.25 µg/mL,,2.5 µg/mL,,0.63 µg/mL,,1.25 µg/mL,,8,16
